Experimental data as given in ChEMBL document CHEMBL1149148, “Synthesis and structure-activity relationships of novel 7-substituted 1,4-dihydro-4-oxo-1-(2-thiazolyl)-1,8-naphthyridine-3-carboxylic acids as antitumor agents. Part 2” (J Med Chem, 2004).
Converted amounts (≈) assume the structure as drawn.

Experiments:
P388 = test: Cytotoxic activity against murine P388 leukemia cells; assay type: functional, cell-based; conditions: Mus musculus
Mus musculus [1] = test: Ratio of median survival time of treated mice (T) to that of median survival time of controls (C) in mice infected with p388 cells (in vivo) at a dose of 3.13 mg/kg; assay type: functional
Outline: (§1)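 BDF1 mice implanted ip with 0.1 mL diluted ascites fluid carrying 10⁶ P388 leukemia cells. Dosing ip on days 1 and 5 after implantation. Test compounds were suspended in 0.4% CMC, and reference drugs were dissolved and diluted in distilled water. Seven mice per group. T/C (%) = median survival time of treated group / median survival time of control group × 100.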

[2] = Solubility at pH 7.2; assay type: physicochemical; conditions: buffer
Outline: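 Water solubility measured in pH 7.2 phosphate buffer, reported in mg/mL.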

Mus musculus [3] = test: Ratio of median survival time of treated mice (T) to that of median survival time of controls (C) in mice infected with p388 cells (in vivo) at a dose of 12.5 mg/kg; assay type: functional; outline: as §1
Mus musculus [4] = test: Ratio of median survival time of treated mice (T) to that of median survival time of controls (C) in mice infected with p388 cells (in vivo) at a dose of 50 mg/kg; assay type: functional; outline: as §1
Mus musculus [5] = test: Ratio of median survival time of treated mice (T) to that of median survival time of controls (C) in mice infected with p388 cells (in vivo) at a dose of 1.56 mg/kg; assay type: functional; outline: as §1
Mus musculus [6] = test: Ratio of median survival time of treated mice (T) to that of median survival time of controls (C) in mice infected with p388 cells (in vivo) at a dose of 6.25 mg/kg; assay type: functional; outline: as §1
Mus musculus [7] = test: Ratio of median survival time of treated mice (T) to that of median survival time of controls (C) in mice infected with p388 cells (in vivo) at a dose of 0.78 mg/kg; assay type: functional; outline: as §1
SCaBER = test: Cytotoxic activity against human tumor SCaBER bladder cells; assay type: functional, cell-based
Outline: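 SCaBER cells maintained in EMEM with 10% FBS and nonessential amino acids. Seeded at (1-2) × 10⁴ cells/mL, 24 h preincubation, then 72 h compound exposure at various concentrations at 37 °C in 5% CO₂. MTT (5 mg/mL) for 4 h, then DMSO, read at 570/690 nm. IC50 is 50% absorbance drop vs control. At least two independent experiments averaged.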

SBC-3 = test: Cytotoxic activity against human tumor SBC-3 lung cells; assay type: functional, cell-based
Outline: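 SBC-3 cells cultured in RPMI 1640 plus 10% FBS. Plated at (1-2) × 10⁴ cells/mL, preincubated 24 h, then compound at various concentrations for 72 h at 37 °C in 5% CO₂. MTT solution (5 mg/mL) for 4 h, DMSO solubilization, absorbance 570 nm with 690 nm reference. IC50 is the dose halving absorbance vs control. Mean of at least two independent runs.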

PANC-1 = test: Cytotoxic activity against human tumor PANC-1 pancreas cells; assay type: functional, cell-based
Outline: (§2)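 Hs746T and PANC-1 cells kept in Dulbecco's modified Eagle's medium with 10% FBS. Seeded at (1-2) × 10⁴ cells/mL, 24 h preincubation, then graded compound concentrations for 72 h at 37 °C in 5% CO₂. MTT (5 mg/mL solution) added for 4 h, formazan taken up in DMSO, read at 570/690 nm. IC50 is 50% absorbance reduction relative to control. At least two independent experiments averaged.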

Hs746T = test: Cytotoxic activity against human tumor Hs 746.T stomach cells; assay type: functional, cell-based; outline: as §2
HL-60 = test: Cytotoxic activity against human tumor HL-60 leukemia cells; assay type: functional, cell-based
Outline: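 HL-60 cells grown in RPMI 1640 with 20% FBS. Seeded at (1-2) × 10⁴ cells/mL, preincubated 24 h, then exposed to a range of compound concentrations for 72 h at 37 °C in 5% CO₂. Read by MTT (5 mg/mL solution, 4 h), formazan dissolved in DMSO, absorbance 570 nm/690 nm. IC50 is the concentration giving 50% absorbance reduction vs control. Mean of at least two independent experiments.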

SK-OV-3 = test: Cytotoxic activity against human tumor SK-OV-3 ovary cells; assay type: functional, cell-based; conditions: SK-OV-3, Female gonad
Outline: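 SKOV3 cells grown in RPMI 1640 with 10% heat-inactivated FBS. Cells at (1-2) × 10⁴ cells/mL, preincubated 24 h, treated with graded concentrations for 72 h at 37 °C in 5% CO₂. MTT readout (5 mg/mL, 4 h), formazan in DMSO, absorbance 570 nm/690 nm. IC50 is the concentration for 50% absorbance reduction vs control. Mean of at least two independent experiments.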

Cl.NC1CCN(c2nc3c(cc2Cl)c(=O)c(C(=O)O)cn3-c2nccs2)C1 (centres undefined)
IC50 (P388): 0.227 µg/mL

Cl.NC1CCN(c2nc3c(cc2O)c(=O)c(C(=O)O)cn3-c2nccs2)C1 (centres undefined)
IC50 (P388): 4.31 µg/mL

CNC1(C)CCN(c2ccc3c(=O)c(C(=O)O)cn(-c4nccs4)c3n2)C1.Cl (centres undefined)
T/C (Mus musculus [1]): 163%
solubility [2]: 7.2 µg/mL
T/C (Mus musculus [3]): 225%
IC50 (P388): 0.018 µg/mL
T/C (Mus musculus [4]): 113%

C#Cc1ccc2c(=O)c(C(=O)O)cn(-c3nccs3)c2n1
IC50 (P388): 2.3 µg/mL (≈ 7.74 µM)

Cl.NC1CCN(c2cc(C(F)(F)F)c3c(=O)c(C(=O)O)cn(-c4nccs4)c3n2)C1 (centres undefined)
IC50 (P388): 0.098 µg/mL

COc1ccccc1N1CCN(c2ccc3c(=O)c(C(=O)O)cn(-c4nccs4)c3n2)CC1.Cl
IC50 (P388): > 1 µg/mL

COc1cccc2c1C(=O)c1c(O)c3c(c(O)c1C2=O)C[C@@](O)(C(=O)CO)C[C@@H]3O[C@H]1C[C@H](N)[C@H](O)[C@H](C)O1 [DOXORUBICIN]
T/C (Mus musculus [1]): 235%
T/C (Mus musculus [5]): 228%
T/C (Mus musculus [6]): 293%
T/C (Mus musculus [7]): 173%

CN[C@H]1CN(c2ccc3c(=O)c(C(=O)O)cn(-c4nccs4)c3n2)C[C@@H]1OC [VOSAROXIN]
IC50 (SCaBER): 0.121 µg/mL (≈ 0.301 µM)
IC50 (SBC-3): 0.0319 µg/mL (≈ 0.0795 µM)
IC50 (PANC-1): 0.388 µg/mL (≈ 0.967 µM)
IC50 (Hs746T): 0.194 µg/mL (≈ 0.483 µM)
IC50 (HL-60): 0.0498 µg/mL (≈ 0.124 µM)
IC50 (SK-OV-3): 0.266 µg/mL (≈ 0.663 µM)

CN[C@@H]1CN(c2ccc3c(=O)c(C(=O)O)cn(-c4nccs4)c3n2)[C@H]1C.Cl
IC50 (P388): 0.041 µg/mL

Cl.NC1CCN(c2cc(Cl)c3c(=O)c(C(=O)O)cn(-c4nccs4)c3n2)C1 (centres undefined)
IC50 (P388): 0.049 µg/mL

C[C@H]1[C@H](N)CCN1c1ccc2c(=O)c(C(=O)O)cn(-c3nccs3)c2n1.Cl
IC50 (P388): 0.094 µg/mL

C[C@H]1CN(c2ccc3c(=O)c(C(=O)O)cn(-c4nccs4)c3n2)C[C@@H]1N.Cl
T/C (Mus musculus [1]): 175%
solubility [2]: 17 µg/mL
T/C (Mus musculus [3]): 200%
IC50 (P388): 0.0096 µg/mL
T/C (Mus musculus [4]): 288%

Cl.O=C(O)c1cn(-c2nccs2)c2nc(N3CCCC3)ccc2c1=O
IC50 (P388): 0.066 µg/mL

CC1(N)CCN(c2ccc3c(=O)c(C(=O)O)cn(-c4nccs4)c3n2)C1.Cl (centres undefined)
T/C (Mus musculus [1]): 150%
solubility [2]: 3.8 µg/mL
T/C (Mus musculus [3]): 213%
IC50 (P388): 0.019 µg/mL
T/C (Mus musculus [4]): 138%

O=C(O)c1cn(-c2nccs2)c2nc(-c3cc[nH]n3)ccc2c1=O
IC50 (P388): 4.34 µg/mL (≈ 12.8 µM)

C=Cc1ccc2c(=O)c(C(=O)O)cn(-c3nccs3)c2n1
IC50 (P388): > 1 µg/mL

Cl.O=C(O)c1cn(-c2nccs2)c2nc(N3CCNCC3)ccc2c1=O
IC50 (P388): 0.057 µg/mL

Cl.NC1CCN(c2ccc3c(=O)c(C(=O)O)cn(-c4nccs4)c3n2)C1 (centres undefined)
T/C (Mus musculus [1]): 188%
solubility [2]: 6.9 µg/mL
T/C (Mus musculus [3]): 275%
IC50 (P388): 0.01 µg/mL
T/C (Mus musculus [4]): 125%

CN[C@H]1CN(c2ccc3c(=O)c(C(=O)O)cn(-c4nccs4)c3n2)C[C@@H]1C.Cl
T/C (Mus musculus [1]): 188%
solubility [2]: 6.2 µg/mL
T/C (Mus musculus [3]): 288%
IC50 (P388): 0.012 µg/mL
T/C (Mus musculus [4]): 75%

Cl.NC1CCN(c2nc3c(cc2[N+](=O)[O-])c(=O)c(C(=O)O)cn3-c2nccs2)C1 (centres undefined)
IC50 (P388): 2.29 µg/mL

C[C@@H]1CN(c2ccc3c(=O)c(C(=O)O)cn(-c4nccs4)c3n2)C[C@H](C)N1.Cl
IC50 (P388): 0.081 µg/mL
